A word on the LD50: it is the dose at which mortality reaches 50%. As a reminder, the pKa is the negative logarithm of the acid dissociation constant. Low readings indicate a stronger acid or weaker base, high ones a weaker acid or stronger base.

Data set [1] deals with L1210. Nature of the data set: In vitro antitumor activity against murine leukemic L1210 cells; No activity. In kind it is functional, cell-based. Particulars: Mus musculus.
Data set [2] relates to P388. Briefly: In vivo antitumor activity against murine P388 leukemia; No activity. In kind it is functional, organism-based. Conditions: Mus musculus.
Data set [3] in a line: acute toxicity against rat after iv administration. In kind it is organism-based. Particulars: in vivo. The essentials:
(§1)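 Single iv or ip injection; two female SD rats or male CD2F1 mice per dose group. Lethality and clinical signs of toxicity observed for 28 days to give an approximate LD50. Animals kept specific-pathogen-free with pellet diet and acidified water (pH 3) ad libitum.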

Data set [4] is described as follows: acute toxicity against mouse after ip administration. In kind it is organism-based. Conditions: in vivo. In short, it runs like this:
as §1

A short description of data set [5]: pKa. (dissociation constant) of the compound. In kind it is physicochemical. In short, it runs like this:
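³¹P NMR titration at 25 °C in aqueous 0.1 M NaCl to keep ionic strength constant. pH adjusted with NaOH or HCl and measured before and after each spectrum. pKa calculated from the pH dependence of the chemical shift.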

For data set [6], the system named is P388. Briefly: In vivo antitumor activity against murine P388 leukemia; Effective. In kind it is functional, organism-based. Particulars: Mus musculus.

Turning to `O=P(O)(O)OCCCNCCCl`, the Activity result in data set [1] and in data set [2] was “No activity” each time. Further, in data set [3], the LD50 worked out at 800 mg/kg.

For the compound `O=P(O)(O)OCCCN1CC1`, the Activity result in data set [1] and in data set [2] was “No activity” throughout. The compound also displayed an LD50 in data set [4] of 180 mg/kg.

`NP1(=O)OCCCN1CCCl` (centres undefined) had an LD50 in data set [3] of more than 1000 mg/kg.

Turning to `O=P1(O)NCCCO1`, in data set [5], the pKa came out at 4.1.

With `O=P1(NCCCl)NCCCO1` (centres undefined), the Activity entry in data set [1] and in data set [2] was “No activity” in each case. The compound also yielded a median lethal dose (LD50) in data set [3] of 800 mg/kg.

`NP(=O)(O)OCCCNCCCl` displayed a pKa in data set [5] of 2.3.

`O=P1(NCCCl)OCCCN1CCCl` (centres undefined) [IFOSFAMIDE]: the results for the LD50 in data set [4] and in data set [3] were 700 mg/kg and 300 mg/kg, respectively. The Activity result in data set [6] is “Effective”.

On to `NP1(=O)NCCCO1` (centres undefined), for which the Activity entry in data set [1] was “No activity”.

As for `O=P(O)(OCCCNCCCl)OP(=O)(O)OCCCNCCCl`, the Activity result in data set [1] and in data set [2] was “No activity” throughout. The compound further registered an LD50 in data set [4] of more than 1000 mg/kg.

The record behind these values is ChEMBL document CHEMBL1132146, “Chemical stability and fate of the cytostatic drug ifosfamide and its N-dechloroethylated metabolites in acidic aqueous solutions” (J Med Chem, 1999).
